# ChEMBL document CHEMBL1135530, “Selective alpha4beta7 integrin antagonists and their potential as antiinflammatory agents” (J Med Chem, 2002)
# Peptide text beside a SMILES is read from it.
# Columns and labels:
# Integrin alpha-4/beta-7 = molecular target: T1, Integrin alpha-4/beta-7 (Homo sapiens, UniProt P13612+P26010); assay: Ability to block the alpha4-beta7 integrin-MAdCAM-1 binding interaction using a protein ELISA format; type: protein-complex assay
# T1 sequence (P13612 whole entry): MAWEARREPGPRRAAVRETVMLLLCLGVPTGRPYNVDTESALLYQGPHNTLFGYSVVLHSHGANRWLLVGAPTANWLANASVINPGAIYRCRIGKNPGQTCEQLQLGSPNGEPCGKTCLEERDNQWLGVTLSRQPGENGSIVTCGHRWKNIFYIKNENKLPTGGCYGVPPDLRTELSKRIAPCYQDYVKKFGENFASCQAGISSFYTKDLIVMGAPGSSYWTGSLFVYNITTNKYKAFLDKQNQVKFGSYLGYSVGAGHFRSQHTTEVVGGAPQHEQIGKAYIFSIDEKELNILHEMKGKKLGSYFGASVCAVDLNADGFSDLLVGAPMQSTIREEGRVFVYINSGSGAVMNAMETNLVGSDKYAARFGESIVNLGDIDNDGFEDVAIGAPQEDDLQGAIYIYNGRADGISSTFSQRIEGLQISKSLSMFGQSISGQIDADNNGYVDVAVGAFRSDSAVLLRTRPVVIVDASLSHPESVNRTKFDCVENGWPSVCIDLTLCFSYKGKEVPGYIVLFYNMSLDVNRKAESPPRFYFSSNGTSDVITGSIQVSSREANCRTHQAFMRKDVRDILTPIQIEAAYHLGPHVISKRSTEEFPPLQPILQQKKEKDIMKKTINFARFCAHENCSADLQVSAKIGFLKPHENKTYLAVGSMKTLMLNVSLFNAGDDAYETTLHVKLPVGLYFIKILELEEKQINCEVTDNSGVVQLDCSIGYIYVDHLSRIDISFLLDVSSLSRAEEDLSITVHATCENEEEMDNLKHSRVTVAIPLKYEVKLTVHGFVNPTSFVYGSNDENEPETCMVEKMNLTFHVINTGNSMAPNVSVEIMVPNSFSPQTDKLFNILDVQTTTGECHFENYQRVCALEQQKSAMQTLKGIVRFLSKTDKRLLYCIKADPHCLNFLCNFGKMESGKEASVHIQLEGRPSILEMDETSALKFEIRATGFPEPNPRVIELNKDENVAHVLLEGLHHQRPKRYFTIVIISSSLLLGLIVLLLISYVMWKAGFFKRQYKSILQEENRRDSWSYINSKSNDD
# T1 sequence (P26010 whole entry): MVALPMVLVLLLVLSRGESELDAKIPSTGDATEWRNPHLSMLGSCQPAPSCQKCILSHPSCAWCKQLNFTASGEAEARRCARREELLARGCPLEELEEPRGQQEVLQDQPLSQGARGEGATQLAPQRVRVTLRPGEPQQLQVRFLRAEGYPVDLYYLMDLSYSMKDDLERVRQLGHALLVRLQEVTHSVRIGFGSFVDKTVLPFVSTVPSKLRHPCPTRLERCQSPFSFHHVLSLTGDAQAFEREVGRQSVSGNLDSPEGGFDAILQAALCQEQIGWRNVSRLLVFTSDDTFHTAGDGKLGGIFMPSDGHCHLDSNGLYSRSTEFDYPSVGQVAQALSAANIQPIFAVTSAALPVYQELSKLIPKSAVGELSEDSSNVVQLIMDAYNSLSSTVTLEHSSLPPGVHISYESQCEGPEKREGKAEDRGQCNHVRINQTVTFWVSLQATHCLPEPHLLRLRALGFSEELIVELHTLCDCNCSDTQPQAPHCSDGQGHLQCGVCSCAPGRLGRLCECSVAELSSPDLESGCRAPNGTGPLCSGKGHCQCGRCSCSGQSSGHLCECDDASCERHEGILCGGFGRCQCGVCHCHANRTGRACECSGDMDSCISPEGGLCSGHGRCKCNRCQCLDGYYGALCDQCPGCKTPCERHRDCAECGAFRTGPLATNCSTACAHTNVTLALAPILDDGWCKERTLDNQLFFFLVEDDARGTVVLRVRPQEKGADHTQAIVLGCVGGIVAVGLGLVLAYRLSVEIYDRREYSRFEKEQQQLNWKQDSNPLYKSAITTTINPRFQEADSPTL
# In short: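 Plates coated overnight at 4 °C with anti-human α4 antibody 9F10 (2 µg/mL), blocked in Tris pH 7.5 buffer with 1 mM MnCl2, Tween-20 and 0.5% BSA, then loaded with α4β7 purified from transfected JY cells (2 µg/mL). Compounds (1 nM–200 µM final, triplicate) plus MAdCAM-1-Ig-HRP (1 µg/mL), 2 h room temperature. TMB read at 450 nm; IC50 at half-maximal absorbance.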
# Integrin alpha-4/beta-1 = Integrin alpha-4/beta-1 (Homo sapiens, UniProt P05556+P13612); assay: Inhibitory concentration affording 50% inhibition of alpha4-beta1 integrin binding to VCAM-1, using ELISA assay.; type: protein-complex assay
# In short: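 α4β1 extracted from Ramos cell membranes (lectin chromatography, gel filtration in 1% octylglucoside), with 1 mM MnCl2 throughout. Wells coated with 4 µg/mL recombinant soluble human VCAM-1 (5 N-terminal Ig domains, from CHO cells) and blocked with 1% BSA. Inhibitor and receptor 2 h at 37 °C in Tris pH 7.4. Bound receptor detected with anti-β1 mAb 2D4.6, then HRP anti-mouse and TMB at 450 nm. IC50 at half-maximal absorbance.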
# Sequence of Integrin alpha-4/beta-1 (P05556 whole entry, one chain of several, the tested form may be a part): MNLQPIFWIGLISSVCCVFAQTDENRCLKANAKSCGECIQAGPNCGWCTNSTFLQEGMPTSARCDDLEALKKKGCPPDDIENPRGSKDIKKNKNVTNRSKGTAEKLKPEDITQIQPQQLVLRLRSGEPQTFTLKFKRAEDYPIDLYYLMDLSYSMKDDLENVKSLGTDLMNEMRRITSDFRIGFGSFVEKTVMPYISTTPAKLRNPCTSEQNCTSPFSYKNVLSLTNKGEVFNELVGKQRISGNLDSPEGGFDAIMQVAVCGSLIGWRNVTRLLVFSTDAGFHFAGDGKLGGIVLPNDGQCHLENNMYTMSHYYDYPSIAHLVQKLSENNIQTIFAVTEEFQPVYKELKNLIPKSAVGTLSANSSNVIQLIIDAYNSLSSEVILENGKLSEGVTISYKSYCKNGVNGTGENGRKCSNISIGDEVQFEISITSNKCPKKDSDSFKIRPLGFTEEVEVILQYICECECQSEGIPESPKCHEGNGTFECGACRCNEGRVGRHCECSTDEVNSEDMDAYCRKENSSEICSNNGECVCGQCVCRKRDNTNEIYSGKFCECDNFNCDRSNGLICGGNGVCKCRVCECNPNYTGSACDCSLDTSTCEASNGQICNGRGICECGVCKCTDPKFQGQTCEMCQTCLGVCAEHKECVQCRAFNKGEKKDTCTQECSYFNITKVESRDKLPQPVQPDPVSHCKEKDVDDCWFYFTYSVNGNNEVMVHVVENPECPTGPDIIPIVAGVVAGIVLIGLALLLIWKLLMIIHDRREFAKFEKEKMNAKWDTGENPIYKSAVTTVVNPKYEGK
Structure (SMILES),IC50 (Integrin alpha-4/beta-7) [nM],IC50 (Integrin alpha-4/beta-1) [µM]
"CC(C)C[C@@H]1NC(=O)[C@H]([C@@H](C)O)NC(=O)[C@H](CC(=O)O)NC(=O)[C@H](CO)NC(=O)[C@H](CCCN=C(N)N)NC(=O)[C@@H](NC(=O)[C@@H](N)CC(=O)O)CSSC[C@@H](C(=O)NCC(=O)N[C@@H](CCC(=O)O)C(N)=O)NC1=O (HELM PEPTIDE1{D.C.R.S.D.T.L.C.G.E.[am]}$PEPTIDE1,PEPTIDE1,2:R3-8:R3$$$V2.0)",260,8.3
C[C@@H](O)[C@@H]1NC(=O)[C@H](CC(=O)O)NC(=O)[C@H](CO)NC(=O)[C@H](CCCN=C(N)N)NC(=O)[C@@H](N)CSSC[C@@H](C(N)=O)NC(=O)CNC1=O,11000,> 100
CC(C)C[C@@H]1NC(=O)[C@H]([C@@H](C)O)NC(=O)[C@H](CC(=O)O)NC(=O)[C@H](CO)NC(=O)[C@H](CCCNC(=N)N)NC(=O)[C@@H](N)CSSC[C@@H](C(N)=O)NC1=O,120,4.2
CC(C)C[C@@H]1NC(=O)[C@H]([C@@H](C)O)NC(=O)[C@H](CCC(=O)O)NC(=O)[C@H](CO)NC(=O)[C@H](CCCN=C(N)N)NC(=O)[C@@H](N)CSSC[C@@H](C(N)=O)NC1=O,30000,3
"CSCC[C@H](NC(=O)[C@H](CC(C)C)NC(=O)[C@H](Cc1c[nH]c2ccccc12)NC(=O)[C@H](CCCN=C(N)N)NC(=O)[C@H](CCC(=O)O)NC(=O)[C@H](Cc1c[nH]c2ccccc12)NC(C)=O)C(=O)N[C@@H](CC(=O)O)C(=O)N[C@H]1CSSC[C@@H](C(=O)NCC(=O)N[C@@H](CCC(=O)O)C(=O)N[C@@H](CO)C(=O)N[C@@H](Cc2c[nH]cn2)C(=O)N[C@@H](CCC(N)=O)C(=O)N[C@@H](CCC(=O)O)C(N)=O)NC(=O)[C@H](CC(C)C)NC(=O)[C@H]([C@@H](C)O)NC(=O)[C@H](CC(=O)O)NC(=O)[C@H](CO)NC(=O)[C@H](CCCN=C(N)N)NC1=O (HELM PEPTIDE1{[ac].W.E.R.W.L.M.D.C.R.S.D.T.L.C.G.E.S.H.Q.E.[am]}$PEPTIDE1,PEPTIDE1,9:R3-15:R3$$$V2.0)",1300,12.1
"CC(C)C[C@@H]1NC(=O)[C@H]([C@@H](C)O)NC(=O)[C@H](CC(=O)O)NC(=O)[C@H](CO)NC(=O)[C@H](CCCNC(=N)N)NC(=O)[C@@H](NC(=O)[C@@H](N)CC(=O)O)CSSC[C@@H](C(N)=O)NC1=O (HELM PEPTIDE1{D.C.R.S.D.T.L.C.[am]}$PEPTIDE1,PEPTIDE1,2:R3-8:R3$$$V2.0)",520,8.6
CC(C)C[C@@H]1NC(=O)[C@H]([C@@H](C)O)NC(=O)[C@H](CC(=O)O)NC(=O)[C@H](CO)NC(=O)[C@H](Cc2c[nH]c3ccccc23)NC(=O)[C@@H](N)CSSC[C@@H](C(N)=O)NC1=O,430,0.16
"CC(C)C[C@@H]1NC(=O)[C@H]([C@@H](C)O)NC(=O)[C@H](CC(=O)O)NC(=O)[C@H](CO)NC(=O)[C@H](C)NC(=O)[C@@H](N)CSSC[C@@H](C(N)=O)NC1=O (HELM PEPTIDE1{C.A.S.D.T.L.C.[am]}$PEPTIDE1,PEPTIDE1,1:R3-7:R3$$$V2.0)",1100,2.8
C[C@@H](O)[C@@H]1NC(=O)[C@H](CC(=O)O)NC(=O)[C@H](CO)NC(=O)[C@H](CCCNC(=N)N)NC(=O)[C@@H](N)CSSC[C@@H](C(N)=O)NC(=O)[C@@H]2CCCN2C1=O,40000,37
"CSCC[C@H](N)C(=O)N[C@@H](CC(=O)O)C(=O)N[C@H]1CSSC[C@@H](C(N)=O)NC(=O)[C@H](CC(C)C)NC(=O)[C@H]([C@@H](C)O)NC(=O)[C@H](CC(=O)O)NC(=O)[C@H](CO)NC(=O)[C@H](CCCN=C(N)N)NC1=O (HELM PEPTIDE1{M.D.C.R.S.D.T.L.C.[am]}$PEPTIDE1,PEPTIDE1,3:R3-9:R3$$$V2.0)",640,11.8
CC[C@H](C)[C@@H]1NC(=O)[C@H]([C@@H](C)O)NC(=O)[C@H](CC(=O)O)NC(=O)[C@H](CO)NC(=O)[C@H](CCCNC(=N)N)NC(=O)[C@@H](N)CSSC[C@@H](C(N)=O)NC1=O,1800,25
CC(C)C[C@@H]1NC(=O)[C@H]([C@@H](C)O)NC(=O)[C@H](CC(=O)O)NC(=O)[C@H](CO)NC(=O)[C@H](Cc2ccccc2)NC(=O)[C@@H](N)CSSC[C@@H](C(N)=O)NC1=O,550,0.05
"CSCC[C@H](N)C(=O)N[C@@H](CC(=O)O)C(=O)N[C@H]1CSSC[C@@H](C(=O)NCC(N)=O)NC(=O)[C@H](CC(C)C)NC(=O)[C@H]([C@@H](C)O)NC(=O)[C@H](CC(=O)O)NC(=O)[C@H](CO)NC(=O)[C@H](CCCN=C(N)N)NC1=O (HELM PEPTIDE1{M.D.C.R.S.D.T.L.C.G.[am]}$PEPTIDE1,PEPTIDE1,3:R3-9:R3$$$V2.0)",340,8.8
CC[C@H](C)[C@@H]1NC(=O)[C@H](CCCN=C(N)N)NC(=O)[C@@H](N)CSSC[C@@H](C(N)=O)NC(=O)[C@H](CC(C)C)NC(=O)[C@H]([C@@H](C)O)NC(=O)[C@H](CC(=O)O)NC1=O,20000,1.2
CC(C)C[C@@H]1NC(=O)[C@H](CO)NC(=O)[C@H](CC(=O)O)NC(=O)[C@H](CO)NC(=O)[C@H](CCCNC(=N)N)NC(=O)[C@@H](N)CSSC[C@@H](C(N)=O)NC1=O,290,14
CC(C)C[C@H]1NC(=O)[C@H]([C@H](C)O)NC(=O)[C@H](CC(=O)O)NC(=O)[C@H](CO)NC(=O)[C@@H](CCCN=C(N)N)NC(=O)[C@H](N)CSSC[C@H](C(N)=O)NC1=O,> 100000,> 100
CC(C)C[C@@H]1NC(=O)[C@H]([C@@H](C)O)NC(=O)[C@H](CC(=O)O)NC(=O)[C@H](CO)NC(=O)[C@H](Cc2cnc[nH]2)NC(=O)[C@@H](N)CSSC[C@@H](C(N)=O)NC1=O,390,1.1
"CC(C)C[C@@H]1NC(=O)[C@H]([C@@H](C)O)NC(=O)[C@H](CC(=O)O)NC(=O)[C@H](C)NC(=O)[C@H](CCCNC(=N)N)NC(=O)[C@@H](N)CSSC[C@@H](C(N)=O)NC1=O (HELM PEPTIDE1{C.R.A.D.T.L.C.[am]}$PEPTIDE1,PEPTIDE1,1:R3-7:R3$$$V2.0)",2200,3.6
CC(C)C[C@@H]1NC(=O)[C@H](C(C)C)NC(=O)[C@H](CC(=O)O)NC(=O)[C@H](CO)NC(=O)[C@H](CCCN=C(N)N)NC(=O)[C@@H](N)CSSC[C@@H](C(N)=O)NC1=O,840,13
"C[C@@H]1NC(=O)[C@H]([C@@H](C)O)NC(=O)[C@H](CC(=O)O)NC(=O)[C@H](CO)NC(=O)[C@H](CCCN=C(N)N)NC(=O)[C@@H](N)CSSC[C@@H](C(N)=O)NC1=O (HELM PEPTIDE1{C.R.S.D.T.A.C.[am]}$PEPTIDE1,PEPTIDE1,1:R3-7:R3$$$V2.0)",23000,40
CSCC[C@@H]1NC(=O)[C@H](CCCN=C(N)N)NC(=O)[C@@H](N)CSSC[C@@H](C(N)=O)NC(=O)[C@H](CC(C)C)NC(=O)[C@H]([C@@H](C)O)NC(=O)[C@H](CC(=O)O)NC1=O,2200,3.2
